# MC4R ag barr: activates human MC4R beta-arrestin recruitment; P32245; U2OS MC4R beta-arrestin complementation, luminescence; percent of melanotan II response, DMSO zero; activation, % at 8.9 µM; 360,000 tested, 0.98% active; AID 540308;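 active = activation above a per-plate cutoff, the mean activation of sample wells on that plate plus 3 SD, cut at about 8% in these data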
# FXN GAA850 act: activators of GAA850 frataxin (FXN) promoter. 360,000 tested, 0.56% active. activation, % at 6 µM. HEK293 lucGAA850 FXN promoter luciferase reporter, 24 h; percent of 10 µM SAHA response;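 active = activation above the average of all compounds screened plus 3 SD, cutoff fixed separately per campaign, cut at about 7.5% in these data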;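 also: 0% = DMSO wells and 100% = 10 µM SAHA wells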
# MC4R antagonist: blocks human MC4R cAMP signaling. MC4R-expressing cells, MTII-stimulated cAMP, LANCE TR-FRET. inhibition, % at 6.5 µM. 360,000 tested, 0.48% active;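 active = inhibition above its plate's cutoff, the mean of tested wells on that plate plus 3 SD, cut at about 29% in these data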;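 also: 0% = Melanotan II alone and 100% = Melanotan II plus saturating MCL0020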
#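 Assay system: U2OS cells stably expressing human melanocortin 4 receptor (MC4R) / Dosing: 6.5 µM / Timing: compound 30 min, challenge 1 h, detection 1 h / Measured by: Eu-cAMP/anti-cAMP TR-FRET, emission 671 nm / Replicates: singlicate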
# AHR activator: activates the human aryl hydrocarbon receptor. P35869. AHR-responsive luciferase reporter cells, luminescence. activation, % at 5 µM. 320,000 tested, 2.5% active; in the data active = activation above about 47%;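 also: 0% = vehicle wells and 100% = reference agonist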
# Target sequence (P35869 whole entry, looked up): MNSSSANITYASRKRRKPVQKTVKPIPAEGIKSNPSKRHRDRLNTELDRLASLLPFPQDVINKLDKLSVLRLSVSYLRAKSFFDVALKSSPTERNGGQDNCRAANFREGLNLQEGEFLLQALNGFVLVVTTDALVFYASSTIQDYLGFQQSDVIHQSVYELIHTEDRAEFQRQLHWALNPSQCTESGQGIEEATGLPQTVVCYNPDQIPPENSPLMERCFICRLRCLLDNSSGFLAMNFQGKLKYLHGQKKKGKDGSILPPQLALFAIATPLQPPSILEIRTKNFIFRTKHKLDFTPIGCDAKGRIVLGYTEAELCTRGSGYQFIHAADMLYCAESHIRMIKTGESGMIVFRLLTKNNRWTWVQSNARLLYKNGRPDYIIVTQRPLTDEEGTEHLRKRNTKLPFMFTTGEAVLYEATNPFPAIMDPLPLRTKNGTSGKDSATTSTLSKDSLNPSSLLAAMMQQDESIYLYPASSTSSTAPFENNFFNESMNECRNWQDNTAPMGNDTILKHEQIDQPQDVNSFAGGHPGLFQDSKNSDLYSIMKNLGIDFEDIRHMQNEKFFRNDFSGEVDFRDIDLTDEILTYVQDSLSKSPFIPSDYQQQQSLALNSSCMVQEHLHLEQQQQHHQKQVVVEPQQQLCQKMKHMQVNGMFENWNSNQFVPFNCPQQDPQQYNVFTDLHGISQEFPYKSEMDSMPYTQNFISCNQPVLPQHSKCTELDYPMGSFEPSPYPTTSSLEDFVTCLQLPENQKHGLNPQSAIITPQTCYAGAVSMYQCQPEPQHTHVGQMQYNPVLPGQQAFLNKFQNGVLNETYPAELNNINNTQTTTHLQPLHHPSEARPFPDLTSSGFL
# m5-HT2A agonist: mouse HTR2A agonism via beta-arrestin recruitment | CHO-K1 mHTR2A beta-arrestin complementation, luminescence; percent of 30 µM serotonin response | activation, % at 7.6 µM | P35363 | 360,000 tested, 0.66% active | AID 624169;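 active = activation above a run cutoff, the mean activation of all tested compounds plus 3 SD, cut at about 14% in these data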;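 also: 0% = plate median of compound wells and 100% = 30 µM serotonin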
# MC4R barr ag: human MC4R beta-arrestin agonism confirmation. shares compounds with MC4R ag barr. U2OS MC4R beta-arrestin recruitment, luminescence; scaled DMSO 0%, Melanotan II 100%. activation, % at 8.9 µM. 2,400 tested, 31% active;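 active = mean activation across replicates above the hit cutoff set in the earlier primary screen, cut at about 8% in these data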
# MOR-DOR barr ag: OPRM1-OPRD1 heterodimer agonism counter-screen. shares compounds with MC4R ag barr. U2OS PathHunter beta-arrestin, beta-gal luminescence; percent of deltorphin B response, DMSO zero. activation, % at 9.2 µM. 2,400 tested, 5.8% active. AID 602194;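 active = mean activation across replicates exceeds the hit threshold derived in the earlier primary screen, cut at about 18% in these data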;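 also: 100% = deltorphin B at 0.9 µM final and 0% = DMSO alone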
# Starred values were filed as active, the others as inactive; . = no result given. Rows were chosen to be rich in hits. Some 4.7% of all compounds tested hit in one or more screens of this group.
SMILES,MC4R ag barr,FXN GAA850 act,MC4R antagonist,AHR activator,m5-HT2A agonist,MC4R barr ag,MOR-DOR barr ag
Cc1ccc(/C=N/Nc2nncc(-c3ccccc3)n2)o1,1.4,0.8,-22.7,-1.2,7.3,.,.
CC1NS(=O)(=O)c2cc([N+](=O)[O-])ccc21 (stereo not given),.,.,.,.,0.5,.,.
O=C(N/N=C/c1ccc(F)cc1)c1cccc(NC(=O)c2ccc(F)cc2)c1,41.5*,0.9,-0.2,59.7*,-5.9,2.2,1.7
CC(=O)c1ccc(OC2(C)CCN(Cc3csc4ccccc34)C2)cc1 (stereo not given),-0.2,-0.6,-0.8,.,-7.1,.,.
COc1ccc(-c2csc(NC(=S)NC(=O)/C=C/c3ccco3)n2)cc1Br,-1.2,-0.7,-17.7,0.8,0.3,.,.
CC/C(=N/Nc1cccc(C)c1)c1cnnc(SC)n1,20.8*,2.8,-16.0,13.4,0.2,3.6,3.6
Cc1cc(NC(=O)c2cccc(COc3ccc(Br)cc3)c2)no1,11.8*,3.6,-7.3,-13.4,1.9,12.0*,4.5
Cc1cc(-c2ccc(S(=O)(=O)N(C)Cc3ccccc3)cc2)on1,25.3*,-1.8,-7.9,3.4,-1.4,-2.3,6.2
Cc1nc2c(-c3ccc(F)cc3)c(C)nn2c(C)c1CCC(=O)Nc1ccccc1F,12.9*,2.6,2.1,-2.6,2.7,-1.9,4.3
c1ccc(-c2onc(-c3ccco3)c2-c2ccc3c(c2)OCO3)cc1,10.0*,0.0,11.8,11.2,0.7,5.0,5.9
CCOC(=O)N/N=C\c1ccc(OC/C=C/c2ccccc2)cc1,11.1*,-1.0,1.9,.,13.9,-0.1,5.0
Cc1nc(C)c(-c2ccc(SCC(=O)Nc3ccc(C)c(Cl)c3)nn2)s1,10.3*,-0.1,-0.9,7.9,-0.9,2.7,6.3
COc1ccccc1NC(=O)c1ccccc1-c1nc(-c2ccccc2OC)no1,-1.9,-3.6,-1.1,17.1,0.3,.,.
CC(O)(c1cccc(F)c1)c1nc(-c2ccoc2)cs1 (stereo not given),0.0,1.1,7.4,.,1.0,.,.
Nc1nc(-c2cc(O)ccc2[N+](=O)[O-])cc(-c2ccccc2)c1[N+](=O)[O-],11.1*,0.8,-16.6,.,0.8,1.1,3.5
COc1ccccc1NC(=O)COC(=O)c1cc2ccccc2cc1O,16.8*,-0.7,5.0,5.6,2.4,1.2,6.3
O=C(C[n+]1ccc(C(=O)c2ccccc2)cc1)Nc1cccc([N+](=O)[O-])c1,.,.,.,.,-1.2,.,.
CCOC(=O)c1c(NC(=O)C2COc3ccccc3O2)sc2c1CCN(Cc1ccccc1)C2 (stereo not given),0.0,2.0,1.8,9.4,-0.9,.,.
Cc1ccccc1NC(=O)Cn1nnc(C(=O)NCc2ccco2)c1N,-1.5,-3.1,4.8,7.0,3.0,.,.
CC(=O)Nc1cccc(NC(=S)Nc2cccc3ccccc23)c1,-2.5,1.0,9.8,28.0,1.0,.,.
COc1ccc(Cc2nnc(NC(=O)Nc3ccccc3F)s2)cc1OC,14.3*,0.3,-2.0,20.3,2.3,3.8,5.8
Cc1ccc(C(=O)NCC(=O)Nc2cccc(C(F)(F)F)c2)cc1,15.4*,-0.1,9.6,10.9,0.8,-1.0,2.7
COc1ccc(O)c(-c2c(-c3ccc(Cl)cc3)n[nH]c2C)c1,-1.2,-0.9,2.7,2.1,-0.2,.,.
Cc1nc(-c2cccnc2)sc1C(=O)N/N=C/c1ccccc1Cl,10.5*,-0.6,-6.7,0.9,-6.6,-1.0,3.6
O=C(Nc1ccccc1)c1cccc2c(-c3cccnc3)coc12,-1.4,1.4,9.9,.,-3.5,.,.
SMILES,MC4R ag barr,FXN GAA850 act,MC4R antagonist,AHR activator,m5-HT2A agonist,MC4R barr ag,MOR-DOR barr ag
COc1ccc(C(C)=O)cc1COC(=O)c1cc2ccccc2cc1O,10.8*,2.6,-16.0,5.8,4.0,-0.6,5.5
O=[N+]([O-])c1ccc2c(c1)C(=Nc1ccccc1)c1ccccc1-2,11.4*,1.4,-5.1,.,4.8,1.7,4.2
COc1cccc(-c2cnc3c(NC(C)=O)cc(-c4ccc(OC)c(OC)c4)cn23)c1,7.1,4.1,7.1,.,-2.5,.,.
COc1ccc(F)cc1-c1cc(NC=O)c2ncc(-c3cccc(C(F)(F)F)c3)n2c1,10.3*,-1.2,-23.0,.,4.5,5.8,2.1
C(=NN=Cc1c[nH]c2ccccc12)c1c[nH]c2ccccc12,1.3,0.6,-0.9,.,-0.4,.,.
O=C(CSc1nc2ccccc2n1CC(=O)N1CCOCC1)N1CCCC1,0.2,-3.1,-0.3,1.0,-1.3,.,.
COc1ccc(-c2sc3cc4c(cc3c2C#CC2(N)CCCCC2)OCO4)cc1,16.1*,0.5,3.2,66.5*,4.3,6.4,4.1
Cc1ccc(C(=O)c2coc3c2C(=O)C(=O)c2ccccc2-3)cc1,16.5*,-1.0,-7.0,50.0*,6.3,16.6*,9.3
N#Cc1ccc(-c2cccnc2)nc1SCC(=O)c1ccccc1,11.2*,5.4,7.7,-2.0,-0.2,7.0,2.5
O=C(NCCN1CCCCC1)Nc1ccc(Br)cc1,0.7,1.8,-0.8,1.4,-4.6,.,.
O=C(Oc1ccc(/C=N/NC(=O)c2ccco2)cc1)c1ccccc1,-2.9,4.7,-5.5,5.5,-3.5,.,.
Cc1ccc(CSCC(=O)N/N=C/c2ccc(OCC(=O)Nc3ccc(C)cc3)cc2)cc1,16.1*,0.0,3.9,6.9,-4.2,3.8,4.8
c1ccc(-c2nnc(-c3c[nH]c4ccccc34)nc2-c2ccccc2)cc1,15.3*,-0.1,7.6,-17.4,-0.5,-3.9,1.2
Cn1c(=S)[nH]c2scc(-c3cccs3)c2c1=O,-1.3,1.9,26.2,.,3.1,.,.
CCOC(=O)CC1=CCc2c1ccc(OC)c2OC,-1.8,2.5,-6.4,.,0.1,.,.
COc1ccc(OCC(=O)Nc2cc3oc4ccccc4c3cc2OC)cc1,37.7*,0.1,-6.5,4.3,2.5,12.0*,13.6
Cc1cccc(-c2n[nH]c(=S)n2/N=C/c2ccc(C)s2)c1,11.6*,0.7,5.0,10.3,-4.5,-0.5,4.1
Cc1ccc(C(=O)Nc2ccc(N3CCOCC3)c3nonc23)cc1[N+](=O)[O-],11.1*,3.3,-11.2,-0.8,9.2,-0.6,2.6
